Test results: ChEMBL document CHEMBL1158686, “Three new taxane diterpenoids from Taxus sumatrana” (2005)

Experiments:
Type in all cases: functional
A498 = test: Cytotoxicity against human A498 cells assessed as growth inhibition after at 30 ug/ml 48 hrs by SRB assay; conditions: A498, 48 h
Summary of the method: (§1)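 Adherent cells were seeded at 5000–40 000 cells/well according to doubling time and preincubated 24 h at 37 °C in 5% CO2 and humidified air. Drug was diluted in complete medium with 50 µg/mL gentamicin and exposed for 48 h under the same conditions. Cells were fixed in situ with cold TCA (10% final, 60 min, 4 °C), stained with 0.4% SRB in 1% HOAc, solubilized in 10 mM Tris base, and read at 515 nm.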

NCI-H226 = test: Cytotoxicity against human NCI-H226 cells assessed as growth inhibition after at 30 ug/ml 48 hrs by SRB assay; conditions: NCI-H226, 48 h; summary of the method: as §1
A549 = test: Cytotoxicity against human A549 cells assessed as growth inhibition after at 30 ug/ml 48 hrs by SRB assay; conditions: A549, 48 h; summary of the method: as §1
PC-3 = test: Cytotoxicity against human PC-3 cells assessed as growth inhibition after at 30 ug/ml 48 hrs by SRB assay; conditions: PC-3, 48 h; summary of the method: as §1

Structure (SMILES) | inhibition at 30 µg/mL (A498) [%] | inhibition at 30 µg/mL (NCI-H226) [%] | inhibition at 30 µg/mL (A549) [%] | inhibition at 30 µg/mL (PC-3) [%]
CC(=O)O[C@@]12CO[C@@H]1C[C@H](O)[C@@]1(C)C(=O)[C@H](O)C3=C(C)[C@@H](O)C[C@@](O)([C@@H](OC(=O)c4ccccc4)[C@H]21)C3(C)C | 27 | 5.7 | 12.2 | 1.6
CC(=O)O[C@H]1C(=O)[C@@]2(CO)[C@H]([C@H](OC(=O)c3ccccc3)[C@]3(O)C[C@H](O)C(C)=C1C3(C)C)[C@]1(OC(C)=O)CO[C@@H]1C[C@@H]2O | 26.7 | 44.6 | 0 | 47.7
CC(=O)O[C@@]12CO[C@@H]1C[C@H](O)[C@@]1(C)C(=O)C(=O)C3=C(C)[C@@H](O)C[C@@](O)([C@@H](OC(=O)c4ccccc4)[C@H]21)C3(C)C | 79.1 | 97.3 | 54.7 | 100
CC(=O)O[C@@]12CO[C@@H]1C[C@H](O)[C@@]1(CO)C(=O)[C@H](O)C3=C(C)[C@@H](O)C[C@@](O)([C@@H](OC(=O)c4ccccc4)[C@H]21)C3(C)C | 16.6 | 32 | 0 | 2.3
CC(=O)O[C@H]1C(=O)[C@@]2(CO)[C@H]([C@H](OC(=O)c3ccccc3)[C@]3(O)CC(=O)C(C)=C1C3(C)C)[C@]1(OC(C)=O)CO[C@@H]1C[C@@H]2O | 79.8 | 84.7 | 45.4 | 88.2
CC(=O)O[C@H]1C[C@H]2OC[C@@]2(OC(C)=O)[C@H]2[C@H](OC(=O)c3ccccc3)[C@]3(C(C)(C)O)C[C@H](O)C(C)=C3[C@@H](O)[C@H](OC(C)=O)[C@]12C | 21.7 | 19.9 | 27.1 | 1.9
CC(=O)O[C@@]12CO[C@@H]1C[C@H](O)[C@@]1(C)C(=O)[C@H](O)C3=C(C)C(=O)C[C@@](O)([C@@H](OC(=O)c4ccccc4)[C@H]21)C3(C)C | 29.7 | 49.2 | 43.9 | 65.3
CC(=O)O[C@H]1C(=O)[C@@]2(C)[C@H]([C@H](OC(=O)c3ccccc3)[C@]3(O)C[C@H](OC(=O)[C@H](O)[C@@H](NC(=O)c4ccccc4)c4ccccc4)C(C)=C1C3(C)C)[C@]1(OC(C)=O)CO[C@@H]1C[C@@H]2O [PACLITAXEL] | 98.2 | 71.2 | 79.7 | 91.7
CC(=O)OC[C@H]1[C@H]2[C@H](O)[C@]3(C(C)(C)O)C[C@H](O)C(C)=C3[C@@H](O)[C@H](OC(=O)c3ccccc3)[C@]2(C)[C@@H](OC(C)=O)C[C@@H]1OC(C)=O [TASUMATROL F] | 83 | 78.5 | 72.6 | 95
CC(=O)O[C@H]1C[C@H](OC(C)=O)[C@]2(C)[C@@H]3[C@H](OC[C@]13OC(=O)c1ccccc1)[C@]1(C(C)(C)O)C[C@H](O)C(C)=C1[C@@H](O)[C@@H]2OC(C)=O [TASUMATROL G] | 15.3 | 78.9 | 24.1 | 58.9
CC(=O)OC[C@]1(O)[C@@H](OC(C)=O)C[C@H](OC(C)=O)[C@]2(C)[C@@H]1[C@H](O)[C@]1(C(C)(C)O)C[C@H](O)C(C)=C1[C@@H](O)[C@@H]2OC(=O)c1ccccc1 [TASUMATROLS E] | 100 | 84.8 | 91.3 | 94.7
CC(=O)O[C@H]1C[C@H](OC(C)=O)[C@]2(C)[C@@H]([C@@H]1CO)[C@H](OC(C)=O)[C@]1(C(C)(C)O)C[C@H](O)C(C)=C1[C@@H](O)[C@@H]2OC(C)=O [TAXAYUNTIN G] | 21.2 | 29.3 | 0 | 1.4
C=C1[C@@H](O)C[C@H](OC(C)=O)[C@@]2(COC(=O)c3ccccc3)[C@@H](OC(C)=O)[C@H](OC(C)=O)[C@]3(O)[C@@]4(C)CO[C@]3(C)C(=O)C[C@H]4[C@@H](OC(C)=O)[C@H]12 [TAXININ M] | 24.3 | 11.1 | 14.6 | 0
CC(=O)O[C@@]12CO[C@@H]1C[C@H](O)[C@]1(C)[C@@H]2[C@H](OC(=O)c2ccccc2)[C@]23C[C@H](O)C(C)=C2[C@@]1(O)C(=O)OC3(C)C [WALLIFOLIOL] | 27.9 | 29.1 | 16.7 | 6.4
